Laboratory results as given in publication PMC6785039 (Nature, 2019).
Several values for one entry are separate records, joined by “and”; a condition that tells them apart may be missing. Equal values may be shown once.

Key:
[1] = system: murine splenocytes; test: [32P] 2’3’-cGAMP uptake assay in primary murine splenocytes; format: cell-based, mouse; conditions: 500 μM competing, unlabeled
[2] = biological target: T1, SLC19A1 (Homo sapiens, UniProt P41440); test: [3H]-methotrexate uptake assay in THP-1 cells; format: cell-based; conditions: SLC19A1-depleted THP-1 cells, 1h
T1 sequence (P41440 1-591): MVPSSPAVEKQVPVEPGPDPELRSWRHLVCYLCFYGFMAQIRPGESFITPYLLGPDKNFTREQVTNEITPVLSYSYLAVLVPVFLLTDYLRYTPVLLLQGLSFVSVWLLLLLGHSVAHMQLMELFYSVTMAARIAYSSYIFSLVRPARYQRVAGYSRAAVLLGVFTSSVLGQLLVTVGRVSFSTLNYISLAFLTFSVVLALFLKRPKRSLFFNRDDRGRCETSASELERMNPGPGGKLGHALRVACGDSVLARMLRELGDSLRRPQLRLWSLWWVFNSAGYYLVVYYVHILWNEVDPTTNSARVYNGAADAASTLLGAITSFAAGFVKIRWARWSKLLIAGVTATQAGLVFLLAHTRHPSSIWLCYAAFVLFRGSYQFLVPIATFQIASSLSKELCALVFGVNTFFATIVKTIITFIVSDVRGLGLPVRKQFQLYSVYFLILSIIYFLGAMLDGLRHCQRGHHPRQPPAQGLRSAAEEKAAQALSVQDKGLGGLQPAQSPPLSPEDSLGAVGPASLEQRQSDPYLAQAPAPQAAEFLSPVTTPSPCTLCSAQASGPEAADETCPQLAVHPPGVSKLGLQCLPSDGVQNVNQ
How it was run: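 Cells washed and resuspended at 4x10^6/ml in MHS buffer (20 mM HEPES, 235 mM sucrose, pH 7.4 with MgO). Exposed to 12.3 nM [3H]-methotrexate at 37°C and 5% CO2 for 1 h. Radioactivity was counted by liquid scintillation for 3 min per sample, and counts per minute were normalized to total protein.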

[3] = system: THP-1 cells; format: cell-based, human; conditions: hIFN-β 100 ng/ml, sulfasalazine at high concentrations
[4] = biological target: T1, SLC19A1; test: [32P] 2’3’-cGAMP uptake and competition uptake assay in THP-1 cells; format: cell-based; conditions: for 2’3’-cGAMP uptake, time course with inhibitor in culture medium: 500 μM, various cell lines (THP-1, U937, K562); for CDN uptake: human cell lines and primary cells ex vivo; for CDN uptake and/or stimulation: human cells; for IC50: IC50, competition of [32P] 2’3’-cGAMP uptake, THP-1 cells, varying concentrations of competing, unlabeled ligand, 1 nM [32P] 2’3’-cGAMP; for [32P] 2’3’-cGAMP uptake in presence of unlabeled nucleotide: 200 μM competing
[5] = biological target: T1, SLC19A1; test: [32P] 2’3’-cGAMP uptake assay in human PBMCs; format: cell-based
[6] = system: STING; test: STING pathway activation; format: cell-based, human; conditions: THP-1 pre-treated with 5 μM
How it was run: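 Stimulated 4 h with 100 µM 2'3'-cGAMP, with or without digitonin (5 µg/mL). Read-outs were IFNB1 mRNA by RT-qPCR and STING dimerization/phosphorylation by semi-native PAGE immunoblot. Means of n=2 technical replicates.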

[7] = biological target: T1, SLC19A1; test: [32P] 2’3’-cGAMP uptake assay in K562 cells; format: cell-based; conditions: 5 μM, one hour
[8] = 500 μM excess, unlabeled, three hours, six healthy donors

2’3’-cGAMP uptake, time course with inhibitor in culture medium [4] | CDN uptake and/or stimulation [4] | [32P] 2’3’-cGAMP uptake in PBMCs [5, 8] | IC50 [4] | Compound | effect on reporter responses to hIFN-β [3] | further results
Sustained inhibition | almost completely blocked | strongly inhibited |  | CN(Cc1cnc2nc(N)nc(N)c2n1)c1ccc(C(=O)N[C@@H](CCC(=O)O)C(=O)O)cc1 [methotrexate] | did not inhibit | 2’3’-cGAMP uptake by murine splenocytes [1]: did not inhibit; uptake of methotrexate in SLC19A1-depleted cells [2]: nearly abolished; CDN uptake [4]: inhibited
Sustained inhibition | almost completely blocked | strongly inhibited | 2100 nM and 2060 nM | O=C(O)c1cc(/N=N/c2ccc(S(=O)(=O)Nc3ccccn3)cc2)ccc1O [sulfasalazine] | blocked | CDN uptake [4]: inhibited
Sustained inhibition | almost completely blocked |  | 4800 nM and 4790 nM | Nc1nc(=O)c2nc(CNc3ccc(C(=O)N[C@@H](CCC(=O)O)C(=O)O)cc3)cnc2[nH]1 [folic acid] |  | 

The next lines start with the compound.

Compound | 2’3’-cGAMP uptake, time course with inhibitor in culture medium [4] | CDN uptake and/or stimulation [4] | [32P] 2’3’-cGAMP uptake in PBMCs [5, 8] | IC50 [4] | effect on reporter responses to hIFN-β [3] | further results
CN1c2c(nc(N)[nH]c2=O)NCC1CNc1ccc(C(=O)N[C@@H](CCC(=O)O)C(=O)O)cc1 (stereo partly shown) [5-me-THF, 5-methyl-tetrahydrofolic acid] | Sustained inhibition |  | strongly inhibited | 4.1 nM | did not inhibit | completeness of inhibition of [32P] 2’3’-cGAMP uptake ([4]; THP-1, compared to the other (anti-) folates): did not observe complete inhibition; trans-stimulation of 2’3’-cGAMP influx by preloading the cells ([4]; THP-1, preloaded 30 min, washed, [32P] 2’3’-cGAMP for one hour): augmented
N-hydroxysuccinimide (NHS)-methotrexate [NHS-methotrexate] |  |  |  |  |  | STING activation by 2’3’-cGAMP [6]: blocks STING activation; 2’3’-cGAMP influx in treated cells [7]: much reduced; 2’3’-cGAMP influx in treated cells ([4]; THP-1, 5 μM, one hour): much reduced; [32P] 2’3’-cGAMP uptake in PBMCs ([5]; 5 μM pre-treatment, one hour, four healthy donors): strongly inhibited
Nc1nc2c(ncn2[C@@H]2O[C@H](COP(=O)(O)O)[C@@H](O)[C@H]2O)c(=O)[nH]1 [GMP] |  |  |  |  |  | [32P] 2’3’-cGAMP uptake in presence of unlabeled nucleotide ([4]; THP-1, one hour): slightly inhibited
Nc1ncnc2c1ncn2[C@@H]1O[C@H](COP(=O)(O)O)[C@@H](O)[C@H]1O [AMP] |  |  |  |  |  | [32P] 2’3’-cGAMP uptake in presence of unlabeled nucleotide ([4]; THP-1, one hour): slightly inhibited
